{"source": "ChEMBL document CHEMBL3856239", "about": "“Synthesis and Antiobesity Properties of 6-(4-Chlorophenyl)-3-(4-((3,3-difluoro-1-hydroxycyclobutyl)methoxy)-3-methoxyphenyl)thieno[3,2-d]pyrimidin-4(3H)-one (BMS-814580): A Highly Efficacious Melanin Concentrating Hormone Receptor 1 (MCHR1) Inhibitor” (J Med Chem, 2016)"}
{"tested_on": "not listed separately", "test": "Displacement of [Phe13,125I]Tyr19]-MCH from human MCHR1 E4Q/A5T double mutant expressed in HEK293 cells by TopCount scintillation counting method", "assay_type": "cell-based", "details": "not given", "units": {"Ki": "nM"}}
{"smiles": "COc1cc(-n2cnc3cc(-c4ccc(Cl)cc4)sc3c2=O)ccc1OCC1(O)CCOCC1", "Ki": 11.2}
{"smiles": "COc1cc(-n2cnc3cc(-c4ccc(Cl)cc4)sc3c2=O)ccc1OC[C@@H](C)O", "Ki": 9.5}
{"smiles": "COc1cc(-n2cnc3cc(-c4ccc(Cl)cc4)sc3c2=O)ccc1OCC1(O)CC1", "Ki": 17.5}
{"smiles": "COc1cc(-n2cnc3cc(-c4ccc(Cl)cc4)sc3c2=O)ccc1OCC1(O)COC1", "Ki": 8.7}
{"smiles": "COc1cc(-n2cnc3cc(-c4ccc(Cl)cc4)sc3c2=O)ccc1OCC1(O)CCCC1", "Ki": 11.9}
{"smiles": "COc1cc(-n2cnc3cc(-c4ccc(Cl)cc4)sc3c2=O)ccc1OCC1(O)CCC1", "Ki": 9.8}
{"smiles": "COc1cc(-n2cnc3cc(-c4ccc(Cl)cc4)sc3c2=O)ccc1OCCN1CCCC1", "Ki": "2.9 to 3.8"}
{"tested_on": "not listed separately", "test": "Metabolic stability in human liver microsomes assessed as compound remaining at 3 uM measured after 10 min", "assay_type": "ADME", "details": "read-out: Stability", "procedure,_shortened": "(§1)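 Test compound at 3.0 µM incubated with liver microsomes for 10 minutes; read-out is percent of parent remaining.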", "units": {"remaining at 10 min, 3 µM": "%"}}
{"smiles": "COc1cc(-n2cnc3cc(-c4ccc(Cl)cc4)sc3c2=O)ccc1OCC1(O)CCOCC1", "remaining at 10 min, 3 µM": 87}
{"smiles": "COc1cc(-n2cnc3cc(-c4ccc(Cl)cc4)sc3c2=O)ccc1OCC1(O)CC1", "remaining at 10 min, 3 µM": 94}
{"smiles": "COc1cc(-n2cnc3cc(-c4ccc(Cl)cc4)sc3c2=O)ccc1OCC1(O)COC1", "remaining at 10 min, 3 µM": 100}
{"smiles": "COc1cc(-n2cnc3cc(-c4ccc(Cl)cc4)sc3c2=O)ccc1OCC1(O)CCCC1", "remaining at 10 min, 3 µM": 73}
{"tested_on": "not listed separately", "test": "Metabolic stability in rat liver microsomes assessed as compound remaining at 3 uM measured after 10 min", "assay_type": "ADME", "details": "read-out: Stability", "procedure,_shortened": "as §1", "units": {"remaining at 10 min, 3 µM": "%"}}
{"smiles": "COc1cc(-n2cnc3cc(-c4ccc(Cl)cc4)sc3c2=O)ccc1OCC1(O)CCOCC1", "remaining at 10 min, 3 µM": 27}
{"smiles": "COc1cc(-n2cnc3cc(-c4ccc(Cl)cc4)sc3c2=O)ccc1OCC1(O)CC1", "remaining at 10 min, 3 µM": 61}
{"smiles": "COc1cc(-n2cnc3cc(-c4ccc(Cl)cc4)sc3c2=O)ccc1OCC1(O)COC1", "remaining at 10 min, 3 µM": 47}
{"smiles": "COc1cc(-n2cnc3cc(-c4ccc(Cl)cc4)sc3c2=O)ccc1OCC1(O)CCCC1", "remaining at 10 min, 3 µM": 14}
{"smiles": "COc1cc(-n2cnc3cc(-c4ccc(Cl)cc4)sc3c2=O)ccc1OCC1(O)CCC1", "remaining at 10 min, 3 µM": 24}
{"tested_on": "not listed separately", "test": "Metabolic stability in mouse liver microsomes assessed as compound remaining at 3 uM measured after 10 min", "assay_type": "ADME", "details": "read-out: Stability", "procedure,_shortened": "as §1", "units": {"remaining at 10 min, 3 µM": "%"}}
{"smiles": "COc1cc(-n2cnc3cc(-c4ccc(Cl)cc4)sc3c2=O)ccc1OCC1(O)CCOCC1", "remaining at 10 min, 3 µM": 98}
{"smiles": "COc1cc(-n2cnc3cc(-c4ccc(Cl)cc4)sc3c2=O)ccc1OCC1(O)CC1", "remaining at 10 min, 3 µM": 99}
{"smiles": "COc1cc(-n2cnc3cc(-c4ccc(Cl)cc4)sc3c2=O)ccc1OCC1(O)COC1", "remaining at 10 min, 3 µM": 100}
{"tested_on": "not listed separately", "test": "Solubility of the compound in phosphate buffer at pH 6.4", "assay_type": "physicochemical", "details": "not given", "procedure,_shortened": "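Solubility of parent compounds and prodrugs measured in 50 mM phosphate buffer, pH 6.4.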", "units": {"solubility": "µg/mL"}}
{"smiles": "COc1cc(-n2cnc3cc(-c4ccc(Cl)cc4)sc3c2=O)ccc1OCC1(O)CCOCC1", "solubility": "< 1"}
{"smiles": "COc1cc(-n2cnc3cc(-c4ccc(Cl)cc4)sc3c2=O)ccc1OCC1(O)CC1", "solubility": "< 1"}
{"smiles": "COc1cc(-n2cnc3cc(-c4ccc(Cl)cc4)sc3c2=O)ccc1OCC1(O)COC1", "solubility": "< 1"}
{"smiles": "COc1cc(-n2cnc3cc(-c4ccc(Cl)cc4)sc3c2=O)ccc1OCC1(O)CCCC1", "solubility": "< 1"}
{"smiles": "COc1cc(-n2cnc3cc(-c4ccc(Cl)cc4)sc3c2=O)ccc1OCC1(O)CCC1", "solubility": "< 1"}
{"tested_on": "not listed separately", "test": "Lipophilicity, log P of the compound at pH 7 by HPLC analysis", "assay_type": "physicochemical", "details": "buffer", "procedure,_shortened": "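LogP determined by HPLC at pH 7.0.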"}
{"smiles": "COc1cc(-n2cnc3cc(-c4ccc(Cl)cc4)sc3c2=O)ccc1OCC1(O)CCOCC1", "logP": 4.2}
{"smiles": "COc1cc(-n2cnc3cc(-c4ccc(Cl)cc4)sc3c2=O)ccc1OCC1(O)CC1", "logP": 4.1}
{"smiles": "COc1cc(-n2cnc3cc(-c4ccc(Cl)cc4)sc3c2=O)ccc1OCC1(O)COC1", "logP": 3.8}
{"smiles": "COc1cc(-n2cnc3cc(-c4ccc(Cl)cc4)sc3c2=O)ccc1OCC1(O)CCCC1", "logP": 4.7}
{"smiles": "COc1cc(-n2cnc3cc(-c4ccc(Cl)cc4)sc3c2=O)ccc1OCC1(O)CCC1", "logP": 4.7}
{"tested_on": "not listed separately", "test": "Protein binding in Sprague-Dawley rat plasma at 10 mg/kg, po qd for 4 days", "assay_type": "ADME, organism-based", "details": "read-out: PPB"}
{"smiles": "COc1cc(-n2cnc3cc(-c4ccc(Cl)cc4)sc3c2=O)ccc1OCC1(O)CCOCC1", "fraction unbound at 96 h": "< 0.02"}
{"smiles": "COc1cc(-n2cnc3cc(-c4ccc(Cl)cc4)sc3c2=O)ccc1OCC1(O)CC1", "fraction unbound at 96 h": "< 0.02"}
{"smiles": "COc1cc(-n2cnc3cc(-c4ccc(Cl)cc4)sc3c2=O)ccc1OCC1(O)COC1", "fraction unbound at 96 h": "< 0.02"}
{"smiles": "COc1cc(-n2cnc3cc(-c4ccc(Cl)cc4)sc3c2=O)ccc1OCC1(O)CCCC1", "fraction unbound at 96 h": "< 0.02"}
{"smiles": "COc1cc(-n2cnc3cc(-c4ccc(Cl)cc4)sc3c2=O)ccc1OCC1(O)CCC1", "fraction unbound at 96 h": "< 0.02"}
{"tested_on": "Rattus norvegicus", "test": "Toxicity in Sprague-Dawley rat assessed as incidence of biliary lesions at 30 mg/kg, po for 4 days", "assay_type": "organism-based", "details": "in vivo, 96 h", "procedure,_shortened": "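SD rats dosed orally once daily for 4 days at 3, 10 and 30 mg/kg, as glycine prodrug in 0.5% Methocel/0.1% Tween 80 vehicle. Parent plasma and brain levels taken on day 4 at 20 h; n = 8. Biliary lesions examined.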", "units": {"Activity": "%"}}
{"smiles": "COc1cc(-n2cnc3cc(-c4ccc(Cl)cc4)sc3c2=O)ccc1OCC1(O)COC1", "Activity": 40}
{"biological_target": "hERG (KCNH2) (Homo sapiens, UniProt Q12809)", "sequence (Q12809 whole entry)": "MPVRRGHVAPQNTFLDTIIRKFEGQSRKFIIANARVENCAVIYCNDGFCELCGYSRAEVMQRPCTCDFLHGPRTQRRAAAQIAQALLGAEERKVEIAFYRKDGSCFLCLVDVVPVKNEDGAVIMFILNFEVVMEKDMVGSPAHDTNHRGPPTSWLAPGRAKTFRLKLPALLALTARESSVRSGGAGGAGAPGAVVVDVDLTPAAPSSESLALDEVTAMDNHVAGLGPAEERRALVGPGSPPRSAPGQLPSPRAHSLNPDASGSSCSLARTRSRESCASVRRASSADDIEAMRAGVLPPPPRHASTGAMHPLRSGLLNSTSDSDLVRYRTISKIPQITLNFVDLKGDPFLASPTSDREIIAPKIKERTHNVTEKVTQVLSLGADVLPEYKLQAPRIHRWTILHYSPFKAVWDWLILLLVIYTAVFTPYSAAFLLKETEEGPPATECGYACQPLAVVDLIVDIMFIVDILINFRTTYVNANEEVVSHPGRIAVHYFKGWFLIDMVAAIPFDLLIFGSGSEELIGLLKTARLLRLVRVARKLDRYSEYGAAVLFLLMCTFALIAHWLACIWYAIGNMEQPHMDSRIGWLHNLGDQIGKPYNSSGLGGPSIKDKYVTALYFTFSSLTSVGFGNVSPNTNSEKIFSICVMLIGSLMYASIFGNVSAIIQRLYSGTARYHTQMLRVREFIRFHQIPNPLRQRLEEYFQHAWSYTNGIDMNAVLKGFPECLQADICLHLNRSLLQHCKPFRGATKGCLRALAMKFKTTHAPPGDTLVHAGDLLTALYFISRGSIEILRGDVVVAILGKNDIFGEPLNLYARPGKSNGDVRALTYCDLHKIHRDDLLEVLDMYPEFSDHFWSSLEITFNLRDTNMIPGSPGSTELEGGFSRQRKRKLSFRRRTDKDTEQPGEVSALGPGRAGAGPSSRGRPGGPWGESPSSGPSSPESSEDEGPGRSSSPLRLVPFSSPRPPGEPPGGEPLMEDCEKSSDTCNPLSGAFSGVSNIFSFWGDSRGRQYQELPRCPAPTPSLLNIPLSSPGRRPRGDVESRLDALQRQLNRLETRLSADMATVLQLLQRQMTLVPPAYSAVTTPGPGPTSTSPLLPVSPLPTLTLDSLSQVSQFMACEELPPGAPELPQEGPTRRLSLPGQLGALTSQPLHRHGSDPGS", "test": "Inhibition of human ERG at 1 uM by patch clamp assay", "details": "not given", "units": {"inhibition at 1 µM": "%"}}
{"smiles": "COc1cc(-n2cnc3cc(-c4ccc(Cl)cc4)sc3c2=O)ccc1OC[C@@H](C)O", "inhibition at 1 µM": 43.8}
{"tested_on": "not listed separately", "test": "AUC in Sprague-Dawley rat at 10 mg/kg, po measured after 8 hrs", "assay_type": "ADME, organism-based", "set-up": "time < 8 hr, dose 10 mg/kg, route oral", "details": "in vivo", "units": {"AUC at 8 h": "µM·h"}}
{"smiles": "COc1cc(-n2cnc3cc(-c4ccc(Cl)cc4)sc3c2=O)ccc1OCC1(O)CCOCC1", "AUC at 8 h": 0.4}
{"smiles": "COc1cc(-n2cnc3cc(-c4ccc(Cl)cc4)sc3c2=O)ccc1OCC1(O)CCC1", "AUC at 8 h": 0.2}
{"tested_on": "not listed separately", "test": "Drug uptake in Sprague-Dawley rat brain at 10 mg/kg, po measured after 8 hrs", "assay_type": "ADME, organism-based", "details": "read-out: Drug uptake", "procedure,_shortened": "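Sprague-Dawley rats dosed orally once at 10 mg/kg as parent or glycinate prodrug (prodrug dose adjusted to parent), vehicle 0.5% Methocel/0.1% Tween 80/99.4% water; parent compound measured in brain 8 h post dose, n = 2.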", "units": {"concentration at 8 h": "nM"}}
{"smiles": "COc1cc(-n2cnc3cc(-c4ccc(Cl)cc4)sc3c2=O)ccc1OCC1(O)CCOCC1", "concentration at 8 h": "< 3"}
{"smiles": "COc1cc(-n2cnc3cc(-c4ccc(Cl)cc4)sc3c2=O)ccc1OCC1(O)CCC1", "concentration at 8 h": "< 3"}
{"tested_on": "not listed separately", "test": "Plasma concentration in Sprague-Dawley rat at 10 mg/kg, po measured after 8 hrs", "assay_type": "ADME, organism-based", "details": "not given", "procedure,_shortened": "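SD rats given 10 mg/kg orally as parent or glycine prodrug (prodrug dose adjusted to parent), in 0.5% Methocel/0.1% Tween 80/99.4% water. Plasma and brain levels of parent measured 8 h post dose, n = 2; 0–8 h plasma AUC also determined.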", "units": {"concentration at 8 h": "nM"}}
{"smiles": "COc1cc(-n2cnc3cc(-c4ccc(Cl)cc4)sc3c2=O)ccc1OCC1(O)CCOCC1", "concentration at 8 h": 29}
{"smiles": "COc1cc(-n2cnc3cc(-c4ccc(Cl)cc4)sc3c2=O)ccc1OCC1(O)CCC1", "concentration at 8 h": 6}
